{"source": "paper PMC8546857", "about": "(Acta Pharmaceutica Sinica. B, 2021)", "key": {"[1]": {"molecular_target": "TEAD3-YBD recombinant protein (Homo sapiens, UniProt Q99594)", "sequence (Q99594 219-435)": "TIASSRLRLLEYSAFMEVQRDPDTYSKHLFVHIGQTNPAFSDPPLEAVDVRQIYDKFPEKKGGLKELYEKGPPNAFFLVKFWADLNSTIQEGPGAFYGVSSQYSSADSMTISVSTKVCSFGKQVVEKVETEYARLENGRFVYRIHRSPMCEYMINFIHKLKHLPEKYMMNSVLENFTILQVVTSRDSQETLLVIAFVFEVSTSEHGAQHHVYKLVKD", "test": "gel-based ABPP in vitro palmitoylation assay, TEAD3", "format": "biochemical", "conditions": "for inhibition of TEAD3 palmitoylation: click-based ABPP assay", "outline": "(§1)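 Protein incubated with varying test compound concentrations, 37 °C, 2 h; flufenamic acid as positive control. Then 2.5 μmol/L palmitoyl-CoA on ice, click reaction at RT. Quenched in SDS buffer with 30 mmol/L EDTA, 95 °C, 5 min. Read by Western blot with densitometry; biological triplicates, mean ± SD.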"}, "TEAD2": {"molecular_target": "TEAD2 (Homo sapiens, UniProt Q15562)", "sequence (Q15562 217-447)": "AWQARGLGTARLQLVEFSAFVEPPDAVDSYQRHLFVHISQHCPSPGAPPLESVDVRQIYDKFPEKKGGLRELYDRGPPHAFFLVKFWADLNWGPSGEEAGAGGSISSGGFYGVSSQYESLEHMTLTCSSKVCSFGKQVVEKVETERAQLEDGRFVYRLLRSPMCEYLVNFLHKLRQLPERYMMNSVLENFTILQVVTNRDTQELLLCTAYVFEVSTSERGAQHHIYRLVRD", "test": "gel-based ABPP in vitro palmitoylation assay, TEAD2", "format": "biochemical", "conditions": "gel-based ABPP selectivity profiling", "outline": "as §1"}, "TEAD4": {"molecular_target": "TEAD4 (Homo sapiens, UniProt Q15561)", "sequence (Q15561 217-434)": "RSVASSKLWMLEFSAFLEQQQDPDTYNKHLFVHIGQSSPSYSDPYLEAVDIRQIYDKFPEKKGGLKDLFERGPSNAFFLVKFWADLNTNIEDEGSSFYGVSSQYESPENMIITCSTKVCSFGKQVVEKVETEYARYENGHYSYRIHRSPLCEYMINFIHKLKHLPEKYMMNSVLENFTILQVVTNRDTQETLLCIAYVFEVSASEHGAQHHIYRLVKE", "test": "gel-based ABPP in vitro palmitoylation assay, TEAD4", "format": "biochemical", "conditions": "gel-based ABPP selectivity profiling", "outline": "as §1"}, "TEAD3-YBD C371A mutant": {"molecular_target": "TEAD3-YBD C371A mutant (Homo sapiens, UniProt Q99594, C368A)", "sequence (Q99594 219-435 C368A)": "as the sequence (Q99594 219-435) above, with C150A counted along it", "test": "protein thermal shift assay", "format": "binding", "conditions": "DSF", "outline": "(§2)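 Differential scanning fluorimetry. 5 μmol/L purified wild-type or mutant protein with 5× SYPRO Orange, in 20 mmol/L HEPES pH 8.5, 100 mmol/L NaCl, 2.5% DMSO, with or without test compound. Ramped 25–95 °C on a real-time PCR instrument, ROX filter. Tm calculated from raw fluorescence data.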"}, "TEAD1-YBD C359A mutant": {"molecular_target": "TEAD1-YBD C359A mutant (Homo sapiens, UniProt P28347, C359A)", "sequence (P28347 209-426 C359A)": "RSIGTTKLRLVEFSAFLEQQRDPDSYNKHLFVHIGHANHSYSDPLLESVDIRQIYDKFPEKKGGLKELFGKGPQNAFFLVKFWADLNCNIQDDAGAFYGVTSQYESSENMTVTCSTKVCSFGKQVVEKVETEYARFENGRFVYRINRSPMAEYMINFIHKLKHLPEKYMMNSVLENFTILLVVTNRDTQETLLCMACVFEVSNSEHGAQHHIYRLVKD", "test": "protein thermal shift assay", "format": "binding", "conditions": "DSF"}, "TEAD‒YAP interaction [2]": {"molecular_target": "T1, TEAD‒YAP interaction (Homo sapiens, UniProt Q99594)", "T1 sequence (Q99594 219-435)": "as the sequence (Q99594 219-435) above", "T1 sequence (P46937 61-100 partner limits assumed)": "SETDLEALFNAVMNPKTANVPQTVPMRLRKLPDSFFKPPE", "test": "fluorescence polarization assay with FITC-labeled YAP peptide", "format": "binding", "conditions": "FP assay, FITC-YAP(61-100), TEAD3 protein", "outline": "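Then 30 nmol/L FITC-YAP(61–100) added for 30 min at room temperature. Polarisation read at ex 480/em 520 nm. Unlabelled synthetic YAP peptide as positive control; triplicates.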"}, "TEAD1 [3]": {"molecular_target": "T2, TEAD1 (Homo sapiens, UniProt P28347)", "test": "cellular thermal shift assay", "format": "cell-based", "conditions": "HEK293T cells, 50 μmol/L, 6 h", "outline": "(§3)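 HEK293T transfected with N-terminal 3×FLAG-tagged TEAD1–4, then given 50 μmol/L test compound or DMSO, 37 °C, 6 h. Cells trypsinised, PBS-washed, resuspended in PBS with protease inhibitor. Aliquots heated 3 min at set temperatures, then 3 min at room temperature. Three freeze–thaw cycles (liquid nitrogen/RT water), spin 20,000×g, 30 min, 4 °C. Soluble fraction immunoblotted for FLAG, with GAPDH.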"}, "TEAD3 [4]": {"molecular_target": "T3, TEAD3 (Homo sapiens, UniProt Q99594)", "test": "cellular thermal shift assay", "format": "cell-based", "conditions": "HEK293T cells, 50 μmol/L, 6 h", "outline": "as §3"}, "juvenile zebrafish": {"test_system": "juvenile zebrafish", "test": "proportional growth of juvenile zebrafish", "format": "in vivo", "conditions": "2-month-old juveniles, 0.25 μmol/L in water, 14 days", "outline": "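AB wild-type zebrafish, 2 months old, both sexes equally, 10 per dish in 30 mL sterilised facility water. Water held 0.25 μmol/L test compound (final) or matching DMSO dilution for 14 days, aerated, refreshed daily; fed twice daily. Fish imaged by stereomicroscope from day 0. Fin length taken from fin base to line joining lobe tips; body length from jaw tip to caudal fin base.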"}, "TEAD1 [5]": {"molecular_target": "T2, TEAD1", "test": "intact protein mass spectrometry, TEAD1", "format": "binding", "conditions": "excessive compound, 24 h at 4 °C", "outline": "(§4)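 Intact-mass LC/MS. Protein diluted to 1 mg/mL in water with 0.1% formic acid; 2 μg injected. Separated on a PLRP-S column with a 15-min water/acetonitrile (0.1% formic acid) gradient at 0.300 mL/min. Analysed on an Orbitrap Fusion with HESI source (capillary 350 °C, 3.5 kV).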"}, "TEAD3 [6]": {"molecular_target": "T3, TEAD3", "test": "intact protein mass spectrometry, TEAD3", "format": "binding", "conditions": "excessive compound, 24 h at 4 °C", "outline": "as §4"}, "TEAD1-YBD": {"molecular_target": "TEAD1-YBD (Homo sapiens, UniProt P28347)", "sequence (P28347 209-426)": "as the sequence (P28347 209-426 C359A) above, with A151C counted along it", "test": "gel-based ABPP in vitro palmitoylation assay, TEAD1", "format": "biochemical", "conditions": "gel-based ABPP selectivity profiling", "outline": "as §1"}, "[7]": {"molecular_target": "TEAD3 Y223 mutated to phenylalanine (Homo sapiens, UniProt Q99594, Y230F)", "sequence (Q99594 219-435 Y230F)": "as the sequence (Q99594 219-435) above, with Y12F counted along it", "test": "gel-based ABPP assay, TEAD3 Y223F mutant", "format": "biochemical", "outline": "as §1"}, "wild-type TEAD3-YBD": {"molecular_target": "wild-type TEAD3-YBD (Homo sapiens, UniProt Q99594)", "sequence (Q99594 219-435)": "as the sequence (Q99594 219-435) above", "test": "protein thermal shift assay", "format": "binding", "conditions": "DSF", "outline": "as §2"}, "widetype TEAD1": {"molecular_target": "widetype TEAD1 (Homo sapiens, UniProt P28347)", "sequence (P28347 209-426)": "as the sequence (P28347 209-426 C359A) above, with A151C counted along it", "test": "protein thermal shift assay", "format": "binding", "conditions": "DSF", "outline": "as §2"}, "TEAD1 C359S": {"molecular_target": "TEAD1 C359S (Homo sapiens, UniProt P28347, C359S)", "sequence (P28347 209-426 C359S)": "as the sequence (P28347 209-426 C359A) above, with A151S counted along it", "test": "protein thermal shift assay", "format": "binding", "conditions": "DSF", "outline": "as §2"}, "GAL4-TEAD3": {"molecular_target": "GAL4-TEAD3 (Homo sapiens, UniProt Q99594)", "sequence (Q99594 2-435)": "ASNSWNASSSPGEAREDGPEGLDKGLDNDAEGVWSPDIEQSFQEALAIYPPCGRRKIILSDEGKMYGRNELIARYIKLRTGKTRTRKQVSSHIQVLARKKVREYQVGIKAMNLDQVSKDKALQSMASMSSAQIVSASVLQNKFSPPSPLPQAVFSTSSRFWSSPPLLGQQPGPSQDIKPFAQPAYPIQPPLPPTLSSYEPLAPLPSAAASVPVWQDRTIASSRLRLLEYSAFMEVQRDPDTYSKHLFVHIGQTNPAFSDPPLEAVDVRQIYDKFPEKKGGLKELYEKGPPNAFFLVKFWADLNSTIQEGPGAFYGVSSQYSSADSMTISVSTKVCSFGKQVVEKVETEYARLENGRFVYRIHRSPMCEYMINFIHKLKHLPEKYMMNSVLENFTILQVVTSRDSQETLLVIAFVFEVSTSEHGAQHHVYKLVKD", "sequence (P46937 whole entry partner, the tested form may be a part)": "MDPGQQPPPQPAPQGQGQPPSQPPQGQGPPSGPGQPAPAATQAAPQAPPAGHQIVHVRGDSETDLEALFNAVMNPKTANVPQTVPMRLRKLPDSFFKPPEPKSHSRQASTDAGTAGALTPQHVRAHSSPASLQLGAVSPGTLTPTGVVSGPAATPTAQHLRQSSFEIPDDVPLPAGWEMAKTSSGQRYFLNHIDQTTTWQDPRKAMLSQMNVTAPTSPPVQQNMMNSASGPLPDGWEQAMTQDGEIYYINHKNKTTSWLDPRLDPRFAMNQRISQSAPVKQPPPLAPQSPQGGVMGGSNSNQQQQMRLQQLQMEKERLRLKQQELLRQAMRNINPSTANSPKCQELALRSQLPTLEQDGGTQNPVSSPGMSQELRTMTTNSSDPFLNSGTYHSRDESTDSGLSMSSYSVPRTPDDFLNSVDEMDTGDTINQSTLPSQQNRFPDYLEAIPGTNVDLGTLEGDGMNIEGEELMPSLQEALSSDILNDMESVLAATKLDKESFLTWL", "test": "GAL4-Luc reporter assay, GAL4-TEAD3", "format": "cell-based", "outline": "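HEK293T cells (DMEM, 10% FBS, 1% penicillin/streptomycin) co-transfected with a GAL4-Luc reporter (secreted luciferase, 9×GAL4 binding elements), a GAL4-DBD-fused TEAD1, TEAD2, TEAD3 or TEAD4 expression vector, and a YAP-expressing plasmid. Test compound at the specified concentration, 37 °C, 12 h; luciferase signal read on a plate reader. Mean of three technical replicates.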"}, "[8]": {"test_system": "8xGTIIC-Luc TEADs reporter", "test": "TEAD luciferase reporter assay", "format": "cell-based", "conditions": "HEK293T cells, compared with DC-TEADin1072-N1", "outline": "(§5)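 HEK293T seeded at 2 × 10^5/well. Transfected with 200 ng 8xGTIIC-Luc TEAD reporter or TOPFlash β-catenin reporter, plus 20 ng pGL4.75 Renilla as internal control. Cells then exposed to various concentrations of test compound or DMSO. Firefly and Renilla signals measured by dual-luciferase assay.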"}, "[9]": {"test_system": "TOP Flash beta-catenin reporter system", "test": "TOPFlash beta-catenin reporter assay", "format": "cell-based", "conditions": "HEK293T cells", "outline": "as §5"}, "TEAD‒YAP interaction [10]": {"molecular_target": "T1, TEAD‒YAP interaction", "conditions": "FP assay; cited from earlier work"}}, "note": "“Also recorded” adds a separate entry of the source. Like-named read-outs stand apart in the source and are kept apart here."}
{"compound": "C=CC(=O)N1CCN(CCCOCc2ccccc2)CC1", "note": "[DC-TEAD3in02, 1-(4-(3-(Benzyloxy)propyl)piperazin-1-yl)prop-2-en-1-one]", "values": [{"measurement": "inhibition of TEAD3 palmitoylation", "setting": "[1]", "value": "potent inhibition"}]}
{"compound": "C=CC(=O)N1CCC(CCOc2ccccc2)CC1", "note": "[DC-TEADin1072, 1-(4-(2-Phenoxyethyl)piperidin-1-yl)prop-2-en-1-one]", "values": [{"measurement": "IC50", "setting": "[1]", "value": "580 ± 120", "unit": "nM"}, {"measurement": "inhibition of TEAD2 palmitoylation", "setting": "TEAD2", "value": "sparing"}, {"measurement": "inhibition of TEAD4 palmitoylation", "setting": "TEAD4", "value": "sparing"}, {"measurement": "effect on thermal stability of TEAD3 C371A mutant", "setting": "TEAD3-YBD C371A mutant", "value": "significantly abolished the compound effect"}, {"measurement": "effect on thermal stability of TEAD1-YBD C359A mutant", "setting": "TEAD1-YBD C359A mutant", "value": "significantly abolished the compound effect"}, {"measurement": "effect on TEAD‒YAP interaction", "setting": "TEAD‒YAP interaction [2]", "value": "minimal effect"}, {"measurement": "thermal stability of TEAD1 in intact cells", "setting": "TEAD1 [3]", "value": "increase the thermal stability"}, {"measurement": "thermal stability / soluble fraction of TEAD3 in intact cells", "setting": "TEAD3 [4]", "value": "increase the thermal stability"}, {"measurement": "ectopic or tumorous growth", "setting": "juvenile zebrafish", "value": "No obvious ectopic or tumorous growth"}, {"measurement": "body growth rate", "setting": "juvenile zebrafish; vs DMSO", "value": "decreased significantly; also recorded: reduction"}, {"measurement": "body length", "setting": "juvenile zebrafish; vs DMSO", "value": "nearly significantly different"}, {"measurement": "growth rate of the caudal fin", "setting": "juvenile zebrafish; vs DMSO", "value": "reduced; also recorded: reduction"}, {"measurement": "tail (caudal fin) length", "setting": "juvenile zebrafish; vs DMSO", "value": "no differences"}, {"measurement": "difference in mass of TEAD1 protein after incubation", "setting": "TEAD1 [5]", "value": "+259.5 Da"}, {"measurement": "difference in mass of TEAD3 protein after incubation", "setting": "TEAD3 [6]", "value": "+259.5 Da"}]}
{"compound": "CCC(=O)N1CCC(CCOc2ccccc2)CC1", "note": "[DC-TEADin1072-N1, 1-(4-(2-Phenoxyethyl)piperidin-1-yl)propan-1-one]", "values": [{"measurement": "inhibition of TEAD3 palmitoylation", "setting": "[1]", "value": "minimal inhibition"}]}
{"compound": "C=CC(=O)N1CCCN(CCCOCc2ccccc2)C1", "note": "[DC-TEAD3in03, 1-(3-(3-(Benzyloxy)propyl)tetrahydropyrimidin-1(2H)-yl)prop-2-en-1-one]", "values": [{"measurement": "selectivity over other TEAD isoforms", "setting": "[1]; TEAD3 versus other TEAD isoforms, ABPP assays", "value": 100, "unit": "fold"}, {"measurement": "inhibition of TEAD3 palmitoylation", "setting": "[1]", "value": "potent inhibition"}, {"measurement": "inhibition of TEAD1 palmitoylation", "setting": "TEAD1-YBD", "value": "selectively inhibited"}, {"measurement": "inhibition of TEAD2 palmitoylation", "setting": "TEAD2", "value": "sparing"}, {"measurement": "inhibition of TEAD4 palmitoylation", "setting": "TEAD4", "value": "sparing"}, {"measurement": "IC50", "setting": "[7]", "value": "~18500", "unit": "nM"}, {"measurement": "effect on thermal stability of TEAD3 protein", "setting": "wild-type TEAD3-YBD", "value": "significantly improved"}, {"measurement": "effect on thermal stability of wild-type TEAD1", "setting": "widetype TEAD1", "value": "minimal effect"}, {"measurement": "effect on thermal stability of TEAD3 C371A mutant", "setting": "TEAD3-YBD C371A mutant", "value": "minimal effect"}, {"measurement": "effect on thermal stability of TEAD1 C359S mutant", "setting": "TEAD1 C359S", "value": "minimal effect"}, {"measurement": "IC50", "setting": "GAL4-TEAD3", "value": 1150, "unit": "nM"}, {"measurement": "TEAD reporter activity", "setting": "[8]", "value": "significant reduction"}, {"measurement": "effect on TOP Flash beta-catenin reporter", "setting": "[9]", "value": "minimal effect"}, {"measurement": "thermal stability / soluble fraction of TEAD3 in intact cells", "setting": "TEAD3 [4]", "value": "increased the soluble fraction; also recorded: significantly increases the content of TEAD3 soluble contents"}, {"measurement": "ectopic or tumorous growth", "setting": "juvenile zebrafish", "value": "no ectopic or tumorous growth"}, {"measurement": "body growth rate", "setting": "juvenile zebrafish; vs DMSO", "value": "did not observe a significant difference"}, {"measurement": "body length", "setting": "juvenile zebrafish; vs DMSO", "value": "did not observe a significant difference"}, {"measurement": "growth rate of the caudal fin", "setting": "juvenile zebrafish; vs DMSO", "value": "reduced the growth rate; also recorded: selective reduction"}]}
{"compound": "O=C(O)c1ccccc1Nc1cccc(C(F)(F)F)c1", "note": "[flufenamic acid]", "values": [{"measurement": "effect on TEAD‒YAP interaction", "setting": "TEAD‒YAP interaction [10]", "value": "minimal effect"}]}
{"compound": "C=CC(=O)N1CCC(O)(CCCOCc2ccccc2)CC1", "note": "[DC-TEAD3in01, 1-(4-(3-(Benzyloxy)propyl)-4-hydroxypiperidin-1-yl)prop-2-en-1-one]", "values": [{"measurement": "inhibition of TEAD3 palmitoylation", "setting": "[1]", "value": "potent inhibition"}]}
